Laboratory results: ChEMBL document CHEMBL1157464, “1-[(3-Aryloxy-3-aryl)propyl]-1H-imidazoles, new imidazoles with potent activity against Candida albicans and dermatophytes. Synthesis, structure-activity relationship, and molecular modeling studies” (J Med Chem, 2008)
Values after ≈ are worked out from the molar mass of the structure shown.

Legend:
Candida albicans [1] = experiment: Antifungal activity against Candida albicans ATCC 10261 at 35 degC after 48 hrs by broth microdilution test; type: functional; details: for MIC50: read-out: MIC50
Procedure, shortened: (§1)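 Broth microdilution per NCCLS M27-A2. Stocks in 100% DMSO, diluted in RPMI 1640 with 0.165 M MOPS at pH 7.0; final range 0.25–128 µg/mL. Inoculum 1000–5000 cells/mL from SDA subcultures. […] C. parapsilosis ATCC22019 served as QC strain.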

Candida parapsilosis = experiment: Antifungal activity against Candida parapsilosis ATCC 22019 at 35 degC after 48 hrs by broth microdilution test; type: functional; details: Lodderomyces parapsilosis, ATCC 22019, 48 h; for MFC: read-out: MFC; for MIC: read-out: MIC; procedure, shortened: as §1
Candida albicans [2] = experiment: Antifungal activity against fluconazole-sensitive Candida albicans Fe40 at 35 degC after 48 hrs by broth microdilution test; type: functional; procedure, shortened: as §1
[3] = Cytotoxicity against human U937 cells assessed as reduction of cell viability after 24 hrs by MTT assay; type: cell-based, U-937
Procedure, shortened: (§2)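 U937 and K562 cells, from ATCC, plated at 5 × 10^4/mL in phenol-red-free RPMI-1640 with 20% FBS and penicillin/streptomycin. Compounds added 2 h later at 25–100 µg/mL, then 24 h at 37 °C. MTT at 1 mg/mL for 3 h, formazan dissolved in isopropanol with 0.1 N HCl, absorbance read at 570 nm. CC50 is the concentration reducing viability by 50% versus the drug-free control.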

Candida albicans [4] = experiment: Antifungal activity against fluconazole-resistant Candida albicans isolated from oropharyngeal or vaginal disease patient after 48 hrs by broth microdilution test; type: functional
[5] = Cytotoxicity against human K562 cells after assessed as reduction of cell viability 24 hrs by MTT assay; type: cell-based; procedure, shortened: as §2
Candida albicans [6] = experiment: Antifungal activity against Candida albicans ATCC 10261 at 35 degC after 48 to 96 hrs by broth microdilution test; type: functional
Procedure, shortened: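 Minimal fungicidal concentration for Candida. […] MFC is the lowest concentration allowing fewer than two colonies (99% killing).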

[7] = Therapeutic index, ratio of CC50 for human U937 cells to MIC90 for Candida albicans ATCC 10261; type: cell-based, U-937
Procedure, shortened: (§3)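 Therapeutic index calculated as CC50 in the given cell line divided by MIC90.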

[8] = Therapeutic index, ratio of CC50 for human K562 cells to MIC90 for Candida albicans ATCC 10261; type: cell-based; procedure, shortened: as §3
Arthrodermataceae [9] = experiment: Antifungal activity against dermatophytes at 28 degC after 7 days by broth microdilution test; type: functional; details: 168 h
Procedure, shortened: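 Ten clinical isolates (two M. canis, five M. gypseum, three T. mentagrophytes) tested by NCCLS M38-A broth microdilution in MOPS-buffered RPMI 1640, pH 7.0, over 0.25–128 µg/mL. Conidial/hyphal suspension from PDA slants (28 °C, 7 days) adjusted to 65–70% transmittance at OD530, then diluted 1:50.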

Arthrodermataceae [10] = experiment: Antifungal activity against dermatophytes at 28 degC after 5 days by broth microdilution test; details: for MFC: Arthrodermataceae
Arthrodermataceae [11] = experiment: Antifungal activity against dermatophytes at 28 degC after 48 to 96 hrs by broth microdilution test
[12] = Candida albicans, ATCC 10261, 48 h, read-out: MIC
[13] = Candida albicans, ATCC 10261, 48 h
[14] = Candida albicans, ATCC 10261, 48 h, read-out: MIC90
[15] = Candida albicans, ATCC 10261, read-out: MFC

SMILES	MIC (Candida albicans [1]; [12])	MIC50 (Candida albicans [1]; [13])	MIC90 (Candida albicans [1]; [14])	MFC (Candida parapsilosis)	MIC (Candida parapsilosis)	MIC (Candida albicans [2])	CC50 at 24 h [3]	MIC (Candida albicans [4])	CC50 at 24 h [5]	MFC50 (Candida albicans [6])	MFC90 (Candida albicans [6])	MFC (Candida albicans [6]; [15])	MIC (Arthrodermataceae [9])	MIC50 (Arthrodermataceae [9])	MIC90 (Arthrodermataceae [9])	MFC90 (Arthrodermataceae [10])	MFC (Arthrodermataceae [10])	MFC50 (Arthrodermataceae [11])	further results
Clc1ccc(C(CCn2ccnc2)Oc2c(Cl)cccc2Cl)cc1 (stereo not given)	5 µg/mL (≈ 13.1 µM)	2 µg/mL (≈ 5.24 µM)	8 µg/mL (≈ 21 µM)	4 µg/mL (≈ 10.5 µM)	1 µg/mL (≈ 2.62 µM)	2 µg/mL (≈ 5.24 µM)	271 µM	6.8 µg/mL (≈ 17.8 µM)	135 µM	8 µg/mL (≈ 21 µM)	16 µg/mL (≈ 41.9 µM)	14.7 µg/mL (≈ 38.5 µM)	–	–	–	–	–	–	–
Cc1ccc(OC(CCCn2ccnc2)c2ccc(Cl)cc2)cc1 (stereo not given)	2.1 µg/mL (≈ 6.16 µM)	2 µg/mL (≈ 5.87 µM)	4 µg/mL (≈ 11.7 µM)	0.25 µg/mL (≈ 0.733 µM)	0.03 µg/mL (≈ 0.088 µM)	–	350 µM	–	259 µM	4 µg/mL (≈ 11.7 µM)	8 µg/mL (≈ 23.5 µM)	5.6 µg/mL (≈ 16.4 µM)	–	–	–	–	–	–	selectivity ratio [7]: 87.5; selectivity ratio [8]: 64.8
Clc1ccc(C(CCn2ccnc2)Oc2ccccc2)cc1 (stereo not given)	8.8 µg/mL (≈ 28.1 µM)	8 µg/mL (≈ 25.6 µM)	16 µg/mL (≈ 51.2 µM)	16 µg/mL (≈ 51.2 µM)	4 µg/mL (≈ 12.8 µM)	8 µg/mL (≈ 25.6 µM)	248 µM	14.4 µg/mL (≈ 46 µM)	186 µM	16 µg/mL (≈ 51.2 µM)	64 µg/mL (≈ 205 µM)	29.2 µg/mL (≈ 93.4 µM)	7.2 µg/mL (≈ 23 µM)	8 µg/mL (≈ 25.6 µM)	8 µg/mL (≈ 25.6 µM)	32 µg/mL (≈ 102 µM)	30.4 µg/mL (≈ 97.2 µM)	32 µg/mL (≈ 102 µM)	–
C[C@@H](c1ncncc1F)[C@](O)(Cn1cncn1)c1ccc(F)cc1F [VORICONAZOLE]	0.89 µg/mL (≈ 2.55 µM)	0.25 µg/mL (≈ 0.716 µM)	> 1 µg/mL	0.125 µg/mL (≈ 0.358 µM)	0.015 µg/mL (≈ 0.0429 µM)	0.016 µg/mL (≈ 0.0458 µM)	–	16 µg/mL (≈ 45.8 µM)	–	>16 µg/mL	>16 µg/mL	26 µg/mL (≈ 74.4 µM)	0.03 µg/mL (≈ 0.0859 µM)	0.016 µg/mL (≈ 0.0458 µM)	0.06 µg/mL (≈ 0.172 µM)	1 µg/mL (≈ 2.86 µM)	0.9 µg/mL (≈ 2.58 µM)	1 µg/mL (≈ 2.86 µM)	–
CCC(C)n1ncn(-c2ccc(N3CCN(c4ccc(OC[C@@H]5CO[C@@](Cn6cncn6)(c6ccc(Cl)cc6Cl)O5)cc4)CC3)cc2)c1=O (stereo not given in full) [ITRACONAZOLE]	0.5 µg/mL (≈ 0.709 µM)	0.5 µg/mL (≈ 0.709 µM)	1 µg/mL (≈ 1.42 µM)	0.25 µg/mL (≈ 0.354 µM)	0.06 µg/mL (≈ 0.085 µM)	0.031 µg/mL (≈ 0.0439 µM)	–	16 µg/mL (≈ 22.7 µM)	–	>1 µg/mL	>1 µg/mL	> 1 µg/mL	0.14 µg/mL (≈ 0.198 µM)	0.125 µg/mL (≈ 0.177 µM)	0.25 µg/mL (≈ 0.354 µM)	2 µg/mL (≈ 2.83 µM)	1.4 µg/mL (≈ 1.98 µM)	1 µg/mL (≈ 1.42 µM)	–
Cc1ccc(OC(CCn2ccnc2)c2ccccc2)cc1 (racemic)	–	8 µg/mL (≈ 27.4 µM)	–	16 µg/mL (≈ 54.7 µM)	2 µg/mL (≈ 6.84 µM)	–	141 µM	–	95.9 µM	16 µg/mL (≈ 54.7 µM)	16 µg/mL (≈ 54.7 µM)	–	17.2 µg/mL (≈ 58.8 µM)	16 µg/mL (≈ 54.7 µM)	32 µg/mL (≈ 109 µM)	32 µg/mL (≈ 109 µM)	28.8 µg/mL (≈ 98.5 µM)	32 µg/mL (≈ 109 µM)	MIC (Candida albicans [1]): 9.4 µg/mL (≈ 32.1 µM); MIC90 (Candida albicans [1]): 16 µg/mL (≈ 54.7 µM); MFC (Candida albicans [6]): 13.6 µg/mL (≈ 46.5 µM)
Clc1ccc(C(CCn2ccnc2)Oc2ccccc2Cl)cc1 (stereo not given)	7.7 µg/mL (≈ 22.2 µM)	8 µg/mL (≈ 23 µM)	8 µg/mL (≈ 23 µM)	32 µg/mL (≈ 92.2 µM)	4 µg/mL (≈ 11.5 µM)	8 µg/mL (≈ 23 µM)	209 µM	8 µg/mL (≈ 23 µM)	205 µM	32 µg/mL (≈ 92.2 µM)	32 µg/mL (≈ 92.2 µM)	27 µg/mL (≈ 77.8 µM)	–	–	–	–	–	–	–
Fc1ccc(C(CCn2ccnc2)Oc2ccc(Cl)cc2Cl)cc1 (stereo not given)	2.9 µg/mL (≈ 7.94 µM)	4 µg/mL (≈ 11 µM)	4 µg/mL (≈ 11 µM)	4 µg/mL (≈ 11 µM)	0.5 µg/mL (≈ 1.37 µM)	2 µg/mL (≈ 5.48 µM)	120 µM	5.6 µg/mL (≈ 15.3 µM)	74.2 µM	8 µg/mL (≈ 21.9 µM)	8 µg/mL (≈ 21.9 µM)	6.9 µg/mL (≈ 18.9 µM)	13.5 µg/mL (≈ 37 µM)	16 µg/mL (≈ 43.8 µM)	16 µg/mL (≈ 43.8 µM)	64 µg/mL (≈ 175 µM)	41 µg/mL (≈ 112 µM)	32 µg/mL (≈ 87.6 µM)	–
